In ChEMBL document CHEMBL1140196, “Synthesis and biological activities of some new fluorinated coumarins and 1-aza coumarins” (Eur J Med Chem, 2008):
Calls of active or inactive are those of the source.

Tests used:
[1] = Acute toxicity in po dosed albino mouse after 24 hrs; format: organism-based; details: in vivo
Method in brief: (§1)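 Groups of six albino mice (20–25 g), fasted overnight, dosed once orally or intraperitoneally at 100 to 1000 mg kg^-1 body weight. Observed for 24 h for mortality and signs of acute toxicity (altered motor activity, tremors, convulsion, sedation, lacrimation). LD50 cut-off set at the highest dose tested, 1000 mg kg^-1.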

Rattus norvegicus [2] = experiment: Antiinflammatory activity in Wistar rat assessed as inhibition of formalin-induced paw oedema volume at 100 mg/kg, po administered 30 mins before formalin challenge after 1 hr relative to control; format: functional
Method in brief: (§2)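 Oral dosing at 100 mg/kg as a 2% CMC suspension, 30 min before injecting 3.5% formalin into the paw. Groups of six Wistar rats of either sex. Paw volume read by mercury-displacement plethysmograph at 0 h (right after formalin) and at 1, 2, 3, 4 and 5 h. Percent inhibition versus plain 2% CMC controls; SEM reported.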

Rattus norvegicus [3] = experiment: Antiinflammatory activity in Wistar rat assessed as inhibition of formalin-induced paw oedema volume at 100 mg/kg, po administered 30 mins before formalin challenge after 4 hrs relative to control; format: functional; method in brief: as §2
Aspergillus niger [4] = experiment: Antifungal activity against Aspergillus niger at 50 ug/mL after 48 hrs by cup-plate method; format: functional
Bacillus [5] = experiment: Antibacterial activity against […] at 25 ug/mL after 48 hrs by cup-plate method; format: functional; details: for zone of inhibition at 25 µg/mL: read-out: IZ
Bacillus [6] = experiment: Antibacterial activity against […] at 100 ug/mL after 48 hrs by cup-plate method; format: functional
[7] = Acute toxicity in ip dosed albino mouse after 24 hrs; format: organism-based; details: in vivo; method in brief: as §1
Aspergillus niger [8] = experiment: Antifungal activity against Aspergillus niger at 100 ug/mL after 48 hrs by cup-plate method; format: functional
Rattus norvegicus [9] = experiment: Antiinflammatory activity in Wistar rat assessed as inhibition of formalin-induced paw oedema volume at 100 mg/kg, po administered 30 mins before formalin challenge after 2 hrs relative to control; format: functional; method in brief: as §2
Rattus norvegicus [10] = experiment: Antiinflammatory activity in Wistar rat assessed as inhibition of formalin-induced paw oedema volume at 100 mg/kg, po administered 30 mins before formalin challenge after 3 hrs relative to control; format: functional; method in brief: as §2
Escherichia coli [11] = experiment: Antibacterial activity against Escherichia coli at 100 ug/mL after 48 hrs by cup-plate method; format: functional
Escherichia coli [12] = experiment: Antibacterial activity against Escherichia coli at 50 ug/mL after 48 hrs by cup-plate method; format: functional
Mus musculus = experiment: Analgesic activity in albino mouse assessed as inhibition of acetic acid-induced writhing at 10 mg/kg, po; format: functional
Method in brief: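 Acetic acid writhing test: 0.6% acetic acid at 0.1 ml/10 g given intraperitoneally to albino mice of both sexes (18–22 g). Compounds given orally at 10 mg/kg as a suspension in 5% carboxymethyl cellulose. Indomethacin 10 mg/kg was the reference under the same conditions.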

Macrophomina phaseolina [13] = experiment: Antifungal activity against Rhizoctonia bataticola at 50 ug/mL after 48 hrs by cup-plate method; format: functional
Macrophomina phaseolina [14] = experiment: Antifungal activity against Rhizoctonia bataticola at 100 ug/mL after 48 hrs by cup-plate method; format: functional
Macrophomina phaseolina [15] = experiment: Antifungal activity against Rhizoctonia bataticola at 25 ug/mL after 48 hrs by cup-plate method; format: functional
Bacillus [16] = experiment: Antibacterial activity against […] at 50 ug/mL after 48 hrs by cup-plate method; format: functional
Rattus norvegicus [17] = experiment: Gastrointestinal toxicity in Wistar rat assessed as ulcerogenic effect at 400 mg/kg, po administered twice at 2 hrs interval after 4 hrs; format: organism-based; set-up: dose 400 mg/kg, route oral; details: in vivo
Method in brief: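 Male Wistar rats fasted 36 h, then given 400 mg/kg orally twice, 2 h apart. Animals killed 4 h later and the stomach examined for lesions; ulcer index recorded.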

Escherichia coli [18] = experiment: Antibacterial activity against Escherichia coli at 25 ug/mL after 48 hrs by cup-plate method; format: functional; details: for zone of inhibition at 25 µg/mL: read-out: IZ
Aspergillus niger [19] = experiment: Antifungal activity against Aspergillus niger at 25 ug/mL after 48 hrs by cup-plate method; format: functional
Rattus norvegicus [20] = experiment: Antiinflammatory activity in Wistar rat assessed as inhibition of formalin-induced paw oedema volume at 100 mg/kg, po administered 30 mins before formalin challenge after 5 hrs relative to control; format: functional; method in brief: as §2

Row | SMILES | LD50 at 24 h [1] [mg/kg] | inhibition in vivo at 100 mg/kg (Rattus norvegicus [2]) [%] | inhibition in vivo at 100 mg/kg (Rattus norvegicus [3]) [%] | LD50 at 24 h [7] [mg/kg] | inhibition in vivo at 100 mg/kg (Rattus norvegicus [9]) [%] | inhibition in vivo at 100 mg/kg (Rattus norvegicus [10]) [%] | inhibition in vivo at 10 mg/kg (Mus musculus) [%] | UI (Rattus norvegicus [17]) | inhibition in vivo at 100 mg/kg (Rattus norvegicus [20]) [%] | also measured
1 | O=c1cc(COc2ccc(F)cc2)c2ccc(Cl)cc2[nH]1 | > 1000 | 24 | 66 | > 800 | 24 | 54 | 61.3 | 67.5 | 78 | inhibition at 50 µg/mL (Aspergillus niger [4]): 47%; inhibition at 25 µg/mL (Bacillus [5]): 22%; zone of inhibition at 25 µg/mL (Bacillus [5]): 52 mm; inhibition at 100 µg/mL (Bacillus [6]): 76%; inhibition at 100 µg/mL (Aspergillus niger [8]): 79%; inhibition at 100 µg/mL (Escherichia coli [11]): 78%; inhibition at 50 µg/mL (Escherichia coli [12]): 56%; inhibition at 50 µg/mL (Macrophomina phaseolina [13]): 72%; inhibition at 100 µg/mL (Macrophomina phaseolina [14]): 86%; inhibition at 25 µg/mL (Macrophomina phaseolina [15]): 55%; inhibition at 50 µg/mL (Bacillus [16]): 40%; inhibition at 25 µg/mL (Escherichia coli [18]): 34%; zone of inhibition at 25 µg/mL (Escherichia coli [18]): 72 mm; inhibition at 25 µg/mL (Aspergillus niger [19]): 34%; zone of inhibition at 25 µg/mL (Aspergillus niger [19]; read-out: IZ): 68 mm
2 | Cc1cccc2c(CNc3ccc(F)cc3)cc(=O)[nH]c12 | > 1000 | 23 | 73 | > 700 | 28 | 6 | 67 | 55.35 | 85 | 
3 | O=c1cc(CNc2ccc(F)cc2)c2ccc3ccccc3c2o1 | > 1000 | 81 | 71 | > 700 | 54 | 53 | 76.4 | 64.93 | 81 | 
4 | O=c1cc(COc2ccc(F)cc2)c2ccccc2[nH]1 | > 1000 | 35 | 63 | > 800 | 23 | 52 | 15.8 | 60.71 | 77 | 
5 | Cc1ccc2oc(=O)cc(COc3ccc(F)cc3)c2c1 | > 1000 | 40 | 64 | > 700 | 36 | 48 | 72.7 | 57.29 | 76 | 
6 | O=c1cc(COc2ccc(F)cc2)c2ccc3ccccc3c2o1 | > 1000 | 46 | 66 | > 800 | 30 | 45 | 23.2 | 61.8 | 75 | 
7 | O=c1cc(CNc2ccc(F)cc2)c2c(ccc3ccccc32)o1 | > 1000 | 63 | 60 | > 800 | 35 | 53 | 10.5 | 64.93 | 77 | 
8 | Cc1ccc2c(CNc3ccc(Br)cc3)cc(=O)oc2c1 |  |  |  |  |  |  |  |  |  | inhibition at 50 µg/mL (Aspergillus niger [4]): 23%; inhibition at 25 µg/mL (Bacillus [5]): 21%; zone of inhibition at 25 µg/mL (Bacillus [5]): 50 mm; inhibition at 100 µg/mL (Bacillus [6]): 63%; inhibition at 100 µg/mL (Aspergillus niger [8]): 55%; inhibition at 100 µg/mL (Escherichia coli [11]): 64%; inhibition at 50 µg/mL (Escherichia coli [12]): 35%; inhibition at 50 µg/mL (Macrophomina phaseolina [13]): 35%; zone of inhibition at 50 µg/mL (Macrophomina phaseolina [13]; read-out: IZ): 90 mm; inhibition at 100 µg/mL (Macrophomina phaseolina [14]): 59%; Activity (Macrophomina phaseolina [15]): inactive; inhibition at 50 µg/mL (Bacillus [16]): 37%; inhibition at 25 µg/mL (Escherichia coli [18]): 13%; zone of inhibition at 25 µg/mL (Escherichia coli [18]): 38 mm; Activity (Aspergillus niger [19]): inactive
